NPY-Y1 PAM-ag = NPY-Y1 receptor potentiators or agonists, primary screen, cell-based; 0.37% of 220,000 active; Neuropeptide Y receptor type 1 (Homo sapiens), P25929; activation, % at 3.6 µM; NPY-Y1 expressing cells, potentiator/agonist activation; AID 1304, 2008; in the data active = activation above about 33%, passing the limit was not always enough;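 note: cells stimulated with NPY at EC10 then isoproterenol at EC100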
NPY Y1 blocker = NPY-Y1 receptor antagonists, primary screen, cell-based; inhibition, % at 3.6 µM; Neuropeptide Y receptor type 1 (Homo sapiens), P25929; 1% of 200,000 active; HEK293-CNG Y1 cells, membrane potential fluorescence; NPY at EC95, then isoproterenol; AID 1040, 2008;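 active = inhibition above the campaign mean inhibition of all tested compounds plus 3 SD, cut at about 20% in these data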
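System: HEK293 cells with Y1 receptor plus CNG channel / Probe or stimulus: NPY 25 nM then isoproterenol 1 µM plus Ro 20-1724 25 µM / Compound: one concentration, 3.6 µM, in 0.4% DMSO / Schedule: compound incubation 1 h at room temperature, readout 45 min post-stimulation / Measured by: membrane potential fluorescence / Read-out: % inhibition of NPY effect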
NPY Y2 blocker = NPY-Y2 receptor antagonists, primary screen, cell-based; NPY-Y2 expressing cells, antagonist mode; inhibition, % at 2.7 µM; Neuropeptide Y receptor type 2 (Homo sapiens), P49146; 0.99% of 140,000 active; in the data active = inhibition above about 17%
Target sequence (P49146 whole entry, looked up): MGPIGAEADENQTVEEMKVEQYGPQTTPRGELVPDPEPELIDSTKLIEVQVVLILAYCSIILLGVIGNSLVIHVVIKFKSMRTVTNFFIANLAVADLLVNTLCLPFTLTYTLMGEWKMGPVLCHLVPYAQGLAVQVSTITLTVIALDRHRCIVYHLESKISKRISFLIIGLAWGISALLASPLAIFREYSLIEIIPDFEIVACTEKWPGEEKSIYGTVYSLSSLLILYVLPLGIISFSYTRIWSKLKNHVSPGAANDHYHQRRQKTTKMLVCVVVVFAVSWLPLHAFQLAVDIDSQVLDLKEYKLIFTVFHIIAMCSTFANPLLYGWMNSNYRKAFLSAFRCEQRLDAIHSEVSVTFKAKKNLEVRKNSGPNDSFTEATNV
NPY2 pot ag = NPY-Y2 potentiators or agonists, primary screen, cell-based. activation, % at 3.6 µM. Neuropeptide Y receptor type 2 (Homo sapiens), P49146. cells expressing NPY-Y2, potentiator/agonist read-out. 0.45% of 220,000 active. AID 1359, 2008; in the data active = activation above about 27%;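 note: cells stimulated with NPY near EC25 plus isoproterenol at EC100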
S1P4 antag = S1P4 receptor antagonists, primary screen, cell-based. Sphingosine 1-phosphate receptor 4 (Homo sapiens), O95977. S1P4-expressing cells, antagonist mode, reporter read-out. inhibition, % at 4.98 µM. 0.26% of 220,000 active. AID 1510, 2009; in the data active = inhibition above about 29%
Target sequence (O95977 whole entry, looked up): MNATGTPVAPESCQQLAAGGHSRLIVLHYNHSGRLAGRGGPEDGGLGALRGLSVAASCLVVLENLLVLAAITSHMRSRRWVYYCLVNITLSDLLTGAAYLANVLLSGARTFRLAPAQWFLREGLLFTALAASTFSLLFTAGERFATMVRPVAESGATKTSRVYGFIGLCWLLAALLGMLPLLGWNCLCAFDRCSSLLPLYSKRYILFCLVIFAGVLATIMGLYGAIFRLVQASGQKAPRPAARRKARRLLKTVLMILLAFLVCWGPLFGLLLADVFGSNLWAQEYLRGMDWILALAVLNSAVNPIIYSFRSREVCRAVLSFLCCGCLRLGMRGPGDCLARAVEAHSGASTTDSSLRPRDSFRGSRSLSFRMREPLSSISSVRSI
S1P4 ag = S1P4 receptor agonists, primary screen, cell-based; AID 1509, 2009; Sphingosine 1-phosphate receptor 4 (Homo sapiens), O95977; activation, % at 4.98 µM; 0.35% of 220,000 active; S1P4-expressing cell line, agonist reporter assay; in the data active = activation above about 11%
NPY-Y1 confirm = NPY-Y1 potentiators or agonists, confirmation, cell-based; shares compounds with NPY-Y1 PAM-ag; cell-based NPY-Y1 potentiator/agonist assay; activation, % at 3.6 µM; 20% of 280 active; AID 1546, 2009; in the data active = activation above about 45%;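 note: cells challenged with NPY at its EC10 plus isoproterenol stimulus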
NPY-Y2 counter = NPY-Y2 potentiators or agonists, counter-screen for NPY-Y1 potentiator project, cell-based, fluorescence. activation, % at 3.6 µM. HEK293-CNG cells, membrane-potential fluorescence (FLIPR), 1536-well. AID 1649, 2009. shares compounds with NPY-Y1 PAM-ag. 20% of 280 active; in the data active = activation above about 33%
NPY-Y1 ag = NPY-Y1 direct agonists without NPY, confirmation, counter-screen for NPY-Y1 potentiator project, cell-based, fluorescence; HEK293 Y1-CNGC, membrane potential fluorescence, agonist mode; shares compounds with NPY-Y1 PAM-ag; AID 1697, 2009; activation, % at 3.6 µM; 50% of 280 active;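 active = percent activation above the mean of DMSO-only control wells plus 3 SD of those wells, cut at about 18% in these data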;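 note: cells challenged with isoproterenol plus Ro 20-1724 with no NPY in test wells; Y1 agonism lowers isoproterenol-driven cAMP and reduces probe fluorescence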
NPY-Y2 ag = NPY-Y2 direct agonists without NPY, counter-screen for NPY-Y1 potentiator project, cell-based, fluorescence; shares compounds with NPY-Y1 PAM-ag; HEK293 Y2-CNGC, membrane potential fluorescence, agonist mode; activation, % at 3.6 µM; 67% of 280 active; AID 1698, 2009;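 active = activation above the solvent-only control wells' mean plus 3 SD, cut at about 11% in these data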;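 note: agonism lowers cAMP so well fluorescence drops in active wells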
CNGC inh 2 = CNGC cAMP sensor activity inhibitors, counter-screen for NPY-Y1 potentiator/agonist project, cell-based, HEK293-CNG parental, membrane potential fluorescence, Y1 set; shares compounds with NPY-Y1 PAM-ag; isoproterenol cAMP; inhibition, % at 3.6 µM; 42% of 280 active; AID 1704, 2009;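 active = inhibition above the mean of stimulated solvent-only control wells plus 3 SD, cut at about 22% in these data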
Large screens that a line does not name were inactive (follow-up assays come after a bar, where shown). This is a sample that favours compounds with a hit; in the whole collection about 2.4% have one here.

O=C(Nc1ccc(CN2CCCCC2)cc1)c1sc2ccccc2c1Cl	none (no result: NPY Y1 blocker, NPY Y2 blocker)
CCOC(=O)CC(NC(=O)CCc1c(C)nc2ncnn2c1C)c1ccc(OC(C)C)cc1 (configuration not stated)	none (no result: NPY Y2 blocker)
O=C(COc1ccc(Cl)cc1)Nc1ccc(Cc2ccncc2)cc1	NPY-Y1 PAM-ag 62 | NPY-Y1 confirm inactive | NPY-Y2 counter inactive | NPY-Y1 ag inactive | NPY-Y2 ag inactive | CNGC inh 2 inactive
Cc1cc(C(=O)CSc2nnc(Cc3ccccc3)o2)c(C)n1Cc1ccc2c(c1)OCO2	none
CNCC(O)COc1cccc(OC)c1 (configuration not stated)	NPY-Y1 PAM-ag 56 (no result: NPY Y2 blocker) | NPY-Y1 confirm inactive | NPY-Y2 counter inactive | NPY-Y1 ag inactive | NPY-Y2 ag 18 | CNGC inh 2 inactive
CC(=O)c1sc(Nc2nc3ccc(F)cc3s2)nc1C	NPY-Y1 PAM-ag 45 | NPY-Y1 confirm inactive | NPY-Y2 counter inactive | NPY-Y1 ag inactive | NPY-Y2 ag 20 | CNGC inh 2 inactive
COc1cc2c(cc1NC(=O)CN1C(=O)NC3(CCc4ccccc43)C1=O)oc1ccccc12 (configuration not stated)	NPY-Y1 PAM-ag 35 | NPY-Y1 confirm 62 | NPY-Y2 counter 39 | NPY-Y1 ag 37 | NPY-Y2 ag 44 | CNGC inh 2 45
COc1cc(/C=N/NC(=O)COc2ccc(-n3cnnn3)cc2)ccc1OCC(N)=O	none (no result: NPY Y1 blocker, NPY Y2 blocker)
O=C(Nc1ccc(N2CCCCC2)c(Cl)c1)c1ccc(N2CCOCC2)c([N+](=O)[O-])c1	NPY-Y1 PAM-ag 42 | NPY-Y1 confirm 48 | NPY-Y2 counter 37 | NPY-Y1 ag 34 | NPY-Y2 ag 40 | CNGC inh 2 25
COc1cc(/C=C(\C#N)c2nc3ccccc3s2)cc([N+](=O)[O-])c1O	none (no result: NPY Y2 blocker)
CCN(CC)CCNC(=O)/C(=C/c1cn(C)c2ccccc12)NC(=O)c1ccc(OC)c(OC)c1	none (no result: NPY Y1 blocker, NPY Y2 blocker)
CN(C)CC1CCCCC1OC(=O)/C=C/c1ccccc1 (configuration not stated)	none (no result: NPY Y1 blocker, NPY Y2 blocker)
CC(=O)c1ccc(NC(=S)NC(C)c2ccc(Cl)cc2Cl)cc1 (configuration not stated)	NPY-Y1 PAM-ag 36.8 (no result: NPY Y2 blocker) | NPY-Y1 confirm 48.2 | NPY-Y2 counter inactive | NPY-Y1 ag 37.3 | NPY-Y2 ag 35.0 | CNGC inh 2 35.7
COc1ccc(CC(=O)NC(C)c2nnc(SCC(=O)Nc3cc(C)ccc3OC)n2C)cc1 (configuration not stated)	none (no result: NPY Y2 blocker)
CCOC(=O)c1cnc2c(cnn2C)c1NCCCn1ccnc1	none (no result: NPY Y2 blocker)
COC(=O)c1c(-c2c(Cl)cccc2Cl)noc1C(=O)NNC(=O)N(C)C	none (no result: NPY Y1 blocker, NPY Y2 blocker)
CCOC(=O)C1=C(c2ccccc2)NC(=O)NC1c1cc(Br)c(O)c(OC)c1 (configuration not stated)	NPY-Y1 PAM-ag 42 (no result: NPY Y2 blocker) | NPY-Y1 confirm inactive | NPY-Y2 counter inactive | NPY-Y1 ag inactive | NPY-Y2 ag inactive | CNGC inh 2 inactive
COc1cc(/C=N/NC(=O)C(Cc2c[nH]c3ccccc23)NC(=O)OCC(C)C)cc([N+](=O)[O-])c1OCc1ccccc1 (configuration not stated)	NPY-Y1 PAM-ag 39 (no result: NPY Y2 blocker) | NPY-Y1 confirm inactive | NPY-Y2 counter inactive | NPY-Y1 ag 24 | NPY-Y2 ag 38 | CNGC inh 2 25
O=C(COC(=O)c1ccc(S(=O)(=O)NCc2ccco2)cc1)NC1CCCCCC1	none
O=C(NCC(=O)N(Cc1cccs1)C(C(=O)NC1CCCCC1)c1ccco1)c1ccco1 (configuration not stated)	none
COc1ccc(F)cc1S(=O)(=O)N1CCC(C(N)=O)CC1	none
CN1C(=O)C(N=Nc2ccccc2C(=O)O)N(C)C1=S (configuration not stated)	none (no result: NPY Y2 blocker)
CN(C)CCCNC(=S)Nc1ccc(-c2ccccc2)cc1	none (no result: NPY Y1 blocker, NPY Y2 blocker)
CNC(=O)COC(=O)c1c2c(nc3ccccc13)CCC2	none (no result: NPY Y1 blocker, NPY Y2 blocker)
COc1ccc(CC(=O)Nc2ccc(C(C)=O)cc2)cc1	NPY-Y1 PAM-ag 37.2 (no result: NPY Y2 blocker) | NPY-Y1 confirm inactive | NPY-Y2 counter inactive | NPY-Y1 ag 32.6 | NPY-Y2 ag 34.9 | CNGC inh 2 31.3
Cc1noc(-c2ccc(C(F)(F)F)cc2)c1NC(=O)Nc1ccc(Cl)cc1	NPY-Y1 PAM-ag 63 (no result: NPY Y1 blocker, NPY Y2 blocker) | NPY-Y1 confirm 53 | NPY-Y2 counter inactive | NPY-Y1 ag 53 | NPY-Y2 ag 25 | CNGC inh 2 37
CC(=O)c1c(C)nc(-c2ccc(Cl)cc2)nc1N	NPY-Y1 PAM-ag 88.2 (no result: NPY Y2 blocker) | NPY-Y1 confirm inactive | NPY-Y2 counter inactive | NPY-Y1 ag inactive | NPY-Y2 ag inactive | CNGC inh 2 inactive
O=C(c1ccc2c3c(cccc13)CC2)C1CCCN(Cc2ccncc2)C1 (configuration not stated)	NPY-Y1 PAM-ag 77.4 (no result: NPY Y2 blocker) | NPY-Y1 confirm inactive | NPY-Y2 counter inactive | NPY-Y1 ag inactive | NPY-Y2 ag inactive | CNGC inh 2 inactive
N#C/C(=C\c1ccc(O)c([N+](=O)[O-])c1)c1nc2ccccc2s1	NPY-Y1 PAM-ag 39 (no result: NPY Y2 blocker) | NPY-Y1 confirm inactive | NPY-Y2 counter inactive | NPY-Y1 ag inactive | NPY-Y2 ag inactive | CNGC inh 2 inactive
Cc1ccc(S(=O)(=O)N(CC(=O)Nc2ccccc2C(=O)O)c2ccc(Cl)cc2)cc1	NPY-Y1 PAM-ag 44 (no result: NPY Y2 blocker) | NPY-Y1 confirm inactive | NPY-Y2 counter inactive | NPY-Y1 ag inactive | NPY-Y2 ag 20 | CNGC inh 2 inactive
